# Assay outcomes (PubChem)
# The list is not random: actives were taken first. Their share in the collection is about 2.6%.
# ABHD4 inh – inhibits mouse alpha/beta hydrolase domain 4. Q8VD66. purified mABHD4, FP-Rh probe fluorescence polarization. inhibition, % at 8.92 µM. 0.54% of 370,000 active;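 active = inhibition exceeding the mean over every tested compound plus 3 SD, cut at about 30% in these data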;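 note: 0% = plate median of compound wells and 100% = S159A mutant with DMSO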
#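 system = mouse ABHD4 enzyme, wild type | medium = HEPES pH 7.0, NaCl, Pluronic buffer | also added = FP-Rh probe | incubation = Enzyme–compound pre-incubation 45 min, then probe 60 min, both 25 °C | technique = fluorescence polarization, excitation 525 nm, emission 598 nm, BODIPY TMR filters | controls = S159A mutant high control, sample median low control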
# HTRA1 inhibitor – inhibitors of human serine peptidase HTRA1; Q92743; recombinant HTRA1, FP-rhodamine activity-based probe, fluorescence polarization; inhibition, % at 5.96 µM; 0.5% of 340,000 active; in the data active = inhibition above about 36%;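 note: 0% = enzyme with DMSO and 100% = wells lacking enzyme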
# PRMT1 inh – PRMT1 (human) inhibition, primary screen; Q99873; recombinant PRMT1, activity-based probe fluorescence polarization; inhibition, % at 2.79 µM; 1.3% of 370,000 active; AID 652257;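 active = inhibition above about 21% made by adding two undisclosed values, limit read from the data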
# Target sequence (Q99873 whole entry, looked up): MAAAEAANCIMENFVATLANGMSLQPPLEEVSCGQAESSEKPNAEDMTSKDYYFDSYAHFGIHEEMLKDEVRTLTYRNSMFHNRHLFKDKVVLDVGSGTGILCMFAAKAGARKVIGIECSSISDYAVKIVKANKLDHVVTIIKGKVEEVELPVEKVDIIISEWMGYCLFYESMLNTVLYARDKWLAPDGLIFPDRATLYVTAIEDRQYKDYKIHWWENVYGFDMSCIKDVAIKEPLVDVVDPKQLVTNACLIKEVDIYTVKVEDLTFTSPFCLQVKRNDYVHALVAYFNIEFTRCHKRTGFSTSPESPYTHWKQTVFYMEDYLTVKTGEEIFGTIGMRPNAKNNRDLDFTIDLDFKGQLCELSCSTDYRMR
# TCR CD3 inh – blocks the human TCR-CD3 interaction | TAMRA-labeled TCR probe fluorescence, biochemical | inhibition, % at 9.4 µM | 0.37% of 360,000 active; in the data active = inhibition above about 19%;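 note: recombinant mutant TCR 2C K166C tagged with TAMRA read by polarization; 0% = receptor in buffer alone and 100% = receptor with positive control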
# SIAE primary – human SIAE inhibition, primary screen. 0.69% of 370,000 active. SIAE FP-Rh probe binding, fluorescence polarization. Q9HAT2. inhibition, % at 9.66 µM;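 active = inhibition above a cutoff: mean of compounds within the control limits plus 3 SD of those, cut at about 17% in these data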;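 note: 0% = plate median of compound wells and 100% = probe without SIAE protein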
# PRMT1 inh conf – PRMT1 (human) inhibition, FP confirmation | shares compounds with PRMT1 inh | recombinant His-PRMT1, activity-based probe fluorescence polarization | inhibition, % at 2.79 µM | 42% of 3,300 active | AID 687036;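 active = mean inhibition across replicates above the hit cutoff derived for the earlier primary screen, cut at about 22% in these data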
# Numbers without * were called inactive; nt = not tested or not shown.
SMILES,ABHD4 inh,HTRA1 inhibitor,PRMT1 inh,TCR CD3 inh,SIAE primary,PRMT1 inh conf
Cc1ccc(S(=O)(=O)NCCCNS(=O)(=O)c2ccc(C)cc2)cc1,-5.0,10.0,-0.9,8.2,-5.4,nt
O=S(=O)(O)c1cc(O)ccc1O,2.0,2.3,8.6,-1.1,2.6,nt
CN(CC(=O)Nc1ccccc1C(F)(F)F)C(=O)C1CCN(S(=O)(=O)c2ccc3c(c2)OCCO3)CC1,0.4,-1.7,1.6,10.5,-0.5,nt
O=C1/C(=C/c2ccccc2O)SC(=S)N1Cc1cccnc1,-6.6,-9.0,54.7*,-1.2,-10.0,34.7*
Nc1nc(N)nc(-c2ccccn2)n1,-0.8,5.9,0.2,6.2,-4.9,nt
COCCCNC(=O)c1nnn2c1nc(N)c1cc(Cl)ccc12,6.3,nt,-1.6,0.8,1.5,nt
Cc1cc(C)cc(NC2=CC(=O)CC(c3ccco3)C2)c1 (stereo unspecified),8.4,-3.1,2.2,-1.1,6.1,nt
O=S(=O)(NCc1ccccc1)c1cc(Br)ccc1Br,-2.8,nt,-2.6,1.3,-2.9,nt
COc1cc2c(cc1OC)CN(C(=O)CN1CCN(S(=O)(=O)c3ccccc3)CC1)CC2,2.8,-0.7,1.4,-1.2,9.3,nt
S=c1nccc(-c2cccs2)[nH]1,2.2,-0.4,49.1*,-4.1,2.7,21.9*
CC(=O)Nc1ccc(SCC(=O)NC(=O)c2ccc(S(=O)(=O)N(C)C)cc2)cc1,0.4,3.4,50.2*,1.3,14.3,42.6*
COCCN(C(=O)CCCc1nc2ccccc2s1)c1c(N)n(CC(C)C)c(=O)[nH]c1=O,4.7,-0.8,35.5*,-5.9,6.0,27.1*
CCC[C@@H](CN1CCC[C@H]1CN1C(N)=NC[C@@H]1Cc1ccccc1)N1C[C@@H](Cc2ccccc2)N(CCCC2CCCC2)C1=N,nt,0.5,nt,nt,nt,nt
COc1cc(OC)c(C2CC(=O)N3CN(C)CSC3=C2C#N)cc1OC (stereo unspecified),2.2,-4.5,42.4*,0.0,4.7,77.5*
COc1ccc(NC(=O)CSc2nnc(-c3cccnc3)o2)c(OC)c1,-1.2,2.6,27.6*,-7.0,-2.8,36.2*
O=C1NC(c2ccccc2)(c2ccccc2)C(=O)N1CNc1ccccn1,3.1,nt,2.8,-1.4,-1.6,nt
Cc1cc(-c2nnc(SCC(=O)Nc3cccc(Cl)c3)n2N)n[nH]1,0.8,-3.0,3.4,0.9,-1.5,nt
Cc1onc(-c2ccccc2Cl)c1C(=O)NNC(=O)c1ccc(F)cc1,-2.7,-1.7,0.8,-1.4,3.3,nt
NS(=O)(=O)c1ccc(CCNC(=O)c2ccc[nH]c2=S)cc1,-1.2,2.2,38.6*,-9.7,0.9,6.5
COc1ccc2c(Cl)c(C(=O)NN)sc2c1,-1.8,-4.0,-1.0,-0.5,-3.5,nt
Cc1ccc(NC(=O)c2sc3nc(N4CCOCC4)c4c(c3c2N)CCCC4)cc1,3.9,-22.9,26.5*,1.6,1.2,19.8
CC(=O)c1sc2nc(C)c3c(c2c1N)CCCC3,3.6,nt,4.6,-6.4,-0.7,nt
CCc1cc2c(=O)n(Cc3ccco3)c(SCC(=O)N3CCCc4ccccc43)nc2s1,1.4,-52.5,46.4*,-0.5,-1.2,10.3
COc1cccc(-c2ncn(CCc3ccccc3OC)c2C(C)C)c1,-6.3,nt,-2.2,0.4,-0.2,nt
COc1ccc2nc(SCC(=O)NCc3ccc(S(N)(=O)=O)cc3)[nH]c2c1,-2.7,-1.1,-2.5,-0.1,6.2,nt
SMILES,ABHD4 inh,HTRA1 inhibitor,PRMT1 inh,TCR CD3 inh,SIAE primary,PRMT1 inh conf
c1cncc(-c2cnc3ccccc3c2)c1,-7.0,-3.1,-0.9,3.2,1.2,nt
Cc1c(NC2=C(Cl)C(=O)N(c3ccccc3)C2=O)c(=O)n(-c2ccccc2)n1C,4.8,7.9,2.2,4.5,-0.5,nt
COc1ccc(Nc2nnc(SCc3cc(=O)n4ccsc4n3)s2)cc1,14.0,7.5,28.8*,3.5,-9.1,34.7*
N#CC(Sc1ccccn1)c1ccc(Cl)cc1 (stereo unspecified),-1.5,-2.2,46.2*,-5.2,3.1,35.4*
Cc1ccc(-c2csc3nc(C)n(-n4cccc4)c(=O)c23)o1,-2.4,0.0,26.1*,0.5,-3.5,7.5
CCc1ccc(-c2csc3[n+]2CCN3C(C)=O)cc1,-13.4,-2.7,71.6*,7.4,1.7,46.1*
Oc1ccccc1-c1nc(N2CCCC2)c2ccccc2n1,0.8,5.4,-3.2,8.0,2.1,nt
CN1C2C=C3C(C#N)=C(N)C(C#N)(C#N)[C@H](c4c(F)cccc4F)[C@H]3C1CC2 (stereo partly specified),15.6,-1.4,11.7,10.4,7.0,nt
COc1ccc(N=c2scc(-c3ccc(OC)cc3)n2CCO)cc1,6.2,1.4,35.9*,-1.7,9.1,8.1
COc1ccc(N2C(=O)CS(=O)C(c3ccccc3)C2=O)cc1 (stereo unspecified),-4.7,-0.8,95.0*,0.0,-2.6,97.2*
O=C(CSS(=O)(=O)O)N1CCN(C(=O)c2ccoc2)CC1,1.9,4.5,44.6*,2.8,-1.2,29.5*
Nc1c(C(=O)Nc2ccc(Cl)cc2)sc2nc(N3CCOCC3)c3c(c12)CCCC3,4.3,-18.5,30.2*,3.6,-7.0,46.0*
COC(=O)c1cccc(NC(=O)c2ccc[n+]([O-])c2)c1,-2.0,4.8,-4.6,-0.3,-4.3,nt
COc1cc(OC)c(C2CC(=O)N3CN(c4ccccc4)CSC3=C2C#N)cc1OC (stereo unspecified),12.9,-7.5,51.9*,1.3,4.7,26.4*
COc1cc(OC)cc(C(=O)NCC(=O)N2CCN(c3ccc(O)cc3)CC2)c1,4.8,3.3,25.2*,-9.2,3.9,1.1
COc1ccc(OC)c(-n2c(=S)[nH]c3c(sc(=S)n3-c3ccccc3C)c2=O)c1,7.9,3.4,48.1*,4.8,2.6,3.2
O=C(CSc1nc(O)cc(=O)[nH]1)N1CCCc2ccccc21,2.2,-1.6,25.6*,3.4,14.5,6.8
CC(=O)c1sc2nsc(SCCN3CCCC3)c2c1N,7.4,8.8,35.1*,-0.7,12.6,10.6
CCc1ccc(-c2n[nH]nc2C2=CC(=O)C[C@H](c3ccc(F)cc3)C2)cc1,-0.3,-40.0,-2.1,2.4,3.0,nt
COc1ccc(/C=C/C(=O)OCC(=O)NC2CCCC2)cc1OC,0.5,4.3,-2.1,-0.6,2.7,nt
O=C(CN1C(=O)C2CC=CCC2C1=O)Nc1nnc(C2CC2)s1 (stereo unspecified),-0.9,5.1,2.7,-9.9,5.2,nt
COC(=O)[C@]12C[C@H](CC(=O)NCC3CCCCC3)C(=O)N(CCC3=CCCCC3)C1=C[C@H](C(C)(C)C)O[C@@H]2C,4.0,nt,3.8,5.4,-5.5,nt
O=C(NC(=S)N1CCCCC1CO)c1cccs1 (stereo unspecified),-2.9,9.1,33.4*,-1.7,-8.1,13.4
NC(=O)c1ccc(SCC(=O)OCC(=O)NC2CCCCCCC2)c([N+](=O)[O-])c1,9.8,2.8,65.2*,-1.4,1.4,29.9*
CC(C)Cc1nc2oc3c(=O)[nH]cnc3c2c2c1CCCC2,5.0,5.8,-0.3,3.3,-3.0,nt
N=C1/C(=C\c2coc3ccccc3c2=O)C(=O)N=C2SC=CN12,-7.7,-13.4,36.4*,-11.5,-6.6,31.6*
